Measured values reported in ChEMBL document CHEMBL1157946, “Sesquiterpene lactones as allelochemicals” (J Nat Prod, 2006).
Activity calls are given as the source filed them. The calls are words filed in the database; no cut-off is given here.

Key:
Triticum aestivum [1] = assay: Growth inhibition of Triticum aestivum L. cv. Duro at 1 mM after 24 hrs by coleoptile assay; format: functional, organism-based
Summary of the method: (§1)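 Etiolated wheat coleoptile sections (apical 2 mm discarded, next 4 mm used; cut under green safelight), tested at 10^-3 to 10^-6 M from DMSO stock (max 0.1% DMSO final) in phosphate–citrate buffer pH 5.6 with 2% sucrose. Five sections per tube, three tubes per dilution, duplicated. Tubes rotated at 0.25 rpm, 24 h, 22 °C, dark. Lengths from digitized images. Reported as % difference from parallel control; Welch's test.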

Lactuca sativa [2] = assay: Phytotoxicity against Lactuca sativa L. assessed as inhibition of root growth at 0.5 mM to 50 uM relative to control; format: functional, organism-based
Summary of the method: (§2)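 Seeds on filter paper in Petri dishes with 10^-2 M MES buffer, pH 6.0. Test concentrations 5×10^-4, 10^-4, 5×10^-5 and 10^-5 M, made by diluting DMSO solutions at 5 μL/mL buffer. Dishes sealed and kept at 25 °C in the dark: lettuce and tomato 5 days, onion 7 days. Plants frozen at -10 °C for 24 h before measurement. Root and shoot length recorded automatically and compared with buffer/DMSO control.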

Lactuca sativa [3] = assay: Phytotoxicity against Lactuca sativa L. assessed as inhibition of shoot growth at 0.5 mM to 50 uM relative to control; format: functional, organism-based; summary of the method: as §2
Solanum lycopersicum [4] = assay: Phytotoxicity against Lycopersicon esculentum Will assessed as inhibition of shoot development at 0.5 mM relative to control; format: functional; summary of the method: as §2
Allium cepa [5] = assay: Phytotoxicity against Allium cepa assessed as inhibition of root growth at 0.5 mM relative to control; format: functional; summary of the method: as §2
Triticum aestivum [6] = assay: Growth stimulation of Triticum aestivum L. cv. Duro at <1 mM after 24 hrs by coleoptile assay; format: functional, organism-based; summary of the method: as §1
Triticum aestivum [7] = assay: Growth inhibition of Triticum aestivum L. cv. Duro after 24 hrs by coleoptile assay; format: functional, organism-based; summary of the method: as §1
Triticum aestivum [8] = assay: Growth inhibition of Triticum aestivum L. cv. Duro at 1 uM after 24 hrs by coleoptile assay; format: functional; summary of the method: as §1
Solanum lycopersicum [9] = assay: Phytotoxicity against Lycopersicon esculentum Will assessed as inhibition of root growth at 0.5 mM to 50 uM relative to control; format: functional; summary of the method: as §2
Allium cepa [10] = assay: Phytotoxicity against Allium cepa assessed as inhibition of shoot growth at 0.5 mM relative to control; format: functional; summary of the method: as §2

C=C1C(=O)O[C@@H]2[C@H]3C(C)=CC[C@H]3[C@](C)(O)C[C@@H](OC(=O)/C(C)=C\C)[C@@H]12
IC50 (Triticum aestivum [1]): 150 µM
inhibition at 1000 µM (Triticum aestivum [1]): 98%

C=C1C(=O)O[C@H]2/C=C(/CO)C(=O)/C=C/[C@@](C)(O)C[C@@H](OC(=O)/C(C)=C\C)[C@@H]12
Activity (Lactuca sativa [2]): Active
Activity (Lactuca sativa [3]): Active
inhibition at 500 µM (Solanum lycopersicum [4]): 20%
inhibition at 500 µM (Allium cepa [5]): 54%

C=C1C(=O)O[C@H]2[C@H]1[C@H](OC(=O)/C(C)=C\C)C[C@@]1(C)[C@H](O)C[C@H](O)C(=C)[C@@H]21
Activity (Triticum aestivum [6]): Active

C=C1C(=O)O[C@@H]2[C@H]3C(CO)=CC[C@H]3C(=C)CC[C@@H]12 [ANNUOLIDE A]
inhibition at 1000 µM (Triticum aestivum [1]): 90%
IC50 (Triticum aestivum [7]; Triticum aestivum, 24 h): 370 µM
inhibition at 1 µM (Triticum aestivum [8]): 35%

C=C1C(=O)O[C@@H]2[C@H]3C(C)=C[C@H](O)[C@H]3[C@](C)(O)C[C@@H](OC(=O)/C(C)=C\C)[C@@H]12 [ANNUOLIDE H]
inhibition (INH) (Triticum aestivum [7]): 82%

C=C1C(=O)O[C@H]2[C@H]1[C@H](OC(=O)/C(C)=C\C)C[C@]1(C)C=CC(=O)C(=C)[C@H]2O1 [HELIVYPOLIDE F]
Activity (Triticum aestivum [1]): Active
Activity (Lactuca sativa [2]): Active
Activity (Lactuca sativa [3]): Active
inhibition (INH) (Solanum lycopersicum [9]): 32%
inhibition at 500 µM (Solanum lycopersicum [4]): 20%
inhibition at 500 µM (Allium cepa [5]): 54%
inhibition at 500 µM (Allium cepa [10]): 20%

C=C1C(=O)O[C@@H]2/C=C(/CO)[C@@]3(O)CC[C@@](C)(C[C@@H](OC(=O)/C(C)=C\C)[C@@H]12)O3 [NIVEUSIN B]
inhibition at 1000 µM (Triticum aestivum [1]): 92%
inhibition at 500 µM (Solanum lycopersicum [4]): 20%
